{"data": "Measured values of several laboratories", "target": "Dual specificity tyrosine-phosphorylation-regulated kinase 1B (DYRK1B, Homo sapiens, UniProt Q9Y463)", "technique": "competition with immobilised ligand", "note": "Lines come from different studies, so protocols differ."}
{"Compound": "CN(CCCC(F)(F)F)c1nccc(-c2cnn3ncccc23)n1", "assay": "binding", "conditions": "1 µM", "remaining binding": "39%"}
{"Compound": "COc1cnc(Nc2cccc(S(N)(=O)=O)c2)nc1N1CCN(c2ccccc2)C(=O)C1", "assay": "binding", "conditions": "1 µM", "remaining binding": "91%"}
{"Compound": "COc1ccc2c(c1)O[C@@H](c1ccc(OC)c(OC)c1)C[C@H]2NC(=O)C1(c2ccc3c(c2)OC(F)(F)O3)CC1", "assay": "cell-free assay", "conditions": "1 µM", "remaining binding": "100%"}
{"Compound": "O=C(NCC1CCOCC1)c1n[nH]cc1NC(=O)c1c(F)cccc1F", "assay": "binding", "conditions": "1 µM", "remaining binding": "10%"}
{"Compound": "Cc1c[nH]c2nccc(Oc3c(F)cc(Nc4cc(Cl)nc(N)n4)cc3F)c12", "assay": "cell-free assay", "conditions": "0.1 µM", "remaining binding": "100%"}
{"Compound": "O=C(c1ccc(Nc2ncc(Cl)c(-c3ccc(Cl)s3)n2)cc1)N1CCC(N2CCCC2)CC1", "assay": "binding", "conditions": "1 µM", "remaining binding": "33%"}
{"Compound": "CNC(=O)[C@@H]1CC[C@@H](n2c(-c3ccc4cnccc4c3)nc3ccc(C(=O)NCc4cccc(C(N)=O)c4)cc32)C1", "assay": "binding", "conditions": "1 µM", "remaining binding": "45%"}
{"Compound": "O=C(c1ccc(Nc2nccc(-c3cc4ccccc4s3)n2)cc1)N1CCC(N2CCCC2)CC1", "assay": "binding", "conditions": "1 µM", "remaining binding": "99%"}
{"Compound": "Cc1cc(-n2nc(Cc3cc(F)cc(C(F)(F)F)c3)nc2C)ccc1C(N)=O", "assay": "cell-free assay", "conditions": "1 µM", "remaining binding": "100%"}
{"Compound": "N#Cc1ccccc1CSc1nnc2c(n1)[nH]c1ccccc12", "assay": "binding", "conditions": "10 µM", "remaining binding": "74%"}
{"Compound": "CCC(=O)N[C@@H]1CC[C@H](C(=O)N(C)c2ccc(-c3nc4ccccc4o3)cc2)C1", "assay": "cell-free assay", "conditions": "1 µM", "remaining binding": "36%"}
{"Compound": "c1cncc(-c2cccc(Nc3nccc(NC4CCCCC4)n3)c2)c1", "assay": "binding", "conditions": "10 µM", "remaining binding": "38%"}
{"Compound": "O=C(NCCCN1CCOCC1)c1ccc(Nc2nccc(-c3cc4ccccc4s3)n2)cc1", "assay": "binding", "conditions": "1 µM", "remaining binding": "92%"}
{"Compound": "Nc1c(C(=O)NCc2ccc(C(=O)NCCCC3CCCCC3)cc2)cnn1-c1ccccc1", "assay": "cell-free assay", "conditions": "0.1 µM", "remaining binding": "100%"}
{"Compound": "COc1ncc2cc3ccccc3nc2c1C#N", "assay": "cell-free assay", "conditions": "5 µM", "remaining binding": "81%"}
